# In ChEMBL document CHEMBL1165965, “Synthesis and structure-activity relationships of 1,2,3,4-tetrahydropyrido[2,3-b]pyrazines as potent and selective inhibitors of the anaplastic lymphoma kinase” (Bioorg Med Chem, 2010):
# Experiments:
# [1] = target: T1, Serine/threonine-protein kinase LATS2 (Homo sapiens) (UniProt Q9NRM7); assay: Inhibition of LATS2 at 1 uM
# T1 sequence (whole entry): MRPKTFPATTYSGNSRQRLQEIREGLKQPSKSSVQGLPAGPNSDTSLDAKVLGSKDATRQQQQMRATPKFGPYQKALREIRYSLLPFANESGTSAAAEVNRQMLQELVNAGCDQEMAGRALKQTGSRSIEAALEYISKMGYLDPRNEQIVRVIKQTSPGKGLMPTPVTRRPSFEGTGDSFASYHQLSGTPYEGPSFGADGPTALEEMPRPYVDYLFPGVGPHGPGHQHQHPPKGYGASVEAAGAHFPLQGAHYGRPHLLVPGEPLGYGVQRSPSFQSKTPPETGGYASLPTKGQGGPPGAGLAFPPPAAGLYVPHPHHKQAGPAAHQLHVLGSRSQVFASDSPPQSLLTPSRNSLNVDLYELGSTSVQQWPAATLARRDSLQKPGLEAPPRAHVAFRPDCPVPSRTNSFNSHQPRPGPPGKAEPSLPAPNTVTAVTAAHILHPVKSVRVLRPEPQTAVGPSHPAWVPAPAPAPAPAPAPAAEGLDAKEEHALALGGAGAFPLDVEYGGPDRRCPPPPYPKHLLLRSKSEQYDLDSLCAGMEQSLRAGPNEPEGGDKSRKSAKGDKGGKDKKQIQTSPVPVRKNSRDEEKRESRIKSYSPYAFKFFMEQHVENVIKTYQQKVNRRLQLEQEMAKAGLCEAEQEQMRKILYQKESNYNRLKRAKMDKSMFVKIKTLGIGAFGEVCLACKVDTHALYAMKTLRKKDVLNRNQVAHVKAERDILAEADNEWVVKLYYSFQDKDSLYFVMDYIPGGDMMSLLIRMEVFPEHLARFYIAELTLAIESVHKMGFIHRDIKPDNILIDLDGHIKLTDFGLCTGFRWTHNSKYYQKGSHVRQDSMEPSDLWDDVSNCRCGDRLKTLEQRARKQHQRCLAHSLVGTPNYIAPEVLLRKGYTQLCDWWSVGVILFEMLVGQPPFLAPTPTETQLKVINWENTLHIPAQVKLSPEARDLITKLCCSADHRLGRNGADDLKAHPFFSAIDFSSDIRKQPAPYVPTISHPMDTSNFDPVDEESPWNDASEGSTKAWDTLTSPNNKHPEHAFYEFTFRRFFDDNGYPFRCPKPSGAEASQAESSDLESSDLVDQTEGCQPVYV
# [2] = target: T2, Phosphorylase b kinase gamma catalytic chain, liver/testis isoform (Homo sapiens) (UniProt P15735); assay: Inhibition of PHKG2 at 1 uM
# T2 sequence (whole entry): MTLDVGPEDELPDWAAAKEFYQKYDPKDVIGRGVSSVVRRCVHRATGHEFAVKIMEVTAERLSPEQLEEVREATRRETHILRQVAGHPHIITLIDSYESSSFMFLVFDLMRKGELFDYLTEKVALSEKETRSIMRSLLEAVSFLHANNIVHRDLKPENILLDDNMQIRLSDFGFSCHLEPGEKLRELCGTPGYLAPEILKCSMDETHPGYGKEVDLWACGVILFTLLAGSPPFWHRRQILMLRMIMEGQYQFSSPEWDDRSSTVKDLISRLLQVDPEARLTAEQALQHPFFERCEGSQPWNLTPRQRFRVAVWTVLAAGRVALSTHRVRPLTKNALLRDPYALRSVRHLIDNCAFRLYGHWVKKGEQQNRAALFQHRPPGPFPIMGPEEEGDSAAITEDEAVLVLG
# [3] = target: Vascular endothelial growth factor receptor 1 (Homo sapiens) (UniProt P17948); assay: Inhibition of FLT1 at 1 uM
# How it was run: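 Single-concentration screen on the Ambit KINOMEscan platform, run against a panel of 250–400 kinases. Per-kinase inhibition was also summarized as S(90), the fraction of kinases inhibited by more than 90%.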
# [4] = target: Serine/threonine-protein kinase PAK 3 (Homo sapiens) (UniProt O75914); assay: Inhibition of PAK3 at 1 uM
# Chain of Serine/threonine-protein kinase PAK 3 (Homo sapiens) (O75914 whole entry, looked up, the tested form may be a part): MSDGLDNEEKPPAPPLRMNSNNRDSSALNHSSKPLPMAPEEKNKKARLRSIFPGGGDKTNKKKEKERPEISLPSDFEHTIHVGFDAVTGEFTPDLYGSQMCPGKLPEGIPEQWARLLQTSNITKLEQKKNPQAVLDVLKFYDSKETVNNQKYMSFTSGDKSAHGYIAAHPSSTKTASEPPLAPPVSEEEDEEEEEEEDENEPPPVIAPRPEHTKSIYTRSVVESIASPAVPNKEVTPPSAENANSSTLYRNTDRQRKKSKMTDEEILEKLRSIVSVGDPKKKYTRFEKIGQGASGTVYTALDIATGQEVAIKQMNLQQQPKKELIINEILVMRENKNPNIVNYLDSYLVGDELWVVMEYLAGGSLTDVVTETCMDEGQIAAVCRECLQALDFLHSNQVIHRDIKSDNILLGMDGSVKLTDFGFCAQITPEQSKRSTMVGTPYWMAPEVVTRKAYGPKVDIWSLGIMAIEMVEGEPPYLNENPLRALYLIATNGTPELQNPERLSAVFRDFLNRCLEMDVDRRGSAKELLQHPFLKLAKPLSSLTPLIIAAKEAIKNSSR
# [5] = target: Ribosomal protein S6 kinase alpha-5 (Homo sapiens) (UniProt O75582); assay: Inhibition of RPS6KA5 C-terminal domain2 at 1 uM
# Chain of Ribosomal protein S6 kinase alpha-5 (Homo sapiens) (O75582 whole entry, looked up, the tested form may be a part, canonical isoform): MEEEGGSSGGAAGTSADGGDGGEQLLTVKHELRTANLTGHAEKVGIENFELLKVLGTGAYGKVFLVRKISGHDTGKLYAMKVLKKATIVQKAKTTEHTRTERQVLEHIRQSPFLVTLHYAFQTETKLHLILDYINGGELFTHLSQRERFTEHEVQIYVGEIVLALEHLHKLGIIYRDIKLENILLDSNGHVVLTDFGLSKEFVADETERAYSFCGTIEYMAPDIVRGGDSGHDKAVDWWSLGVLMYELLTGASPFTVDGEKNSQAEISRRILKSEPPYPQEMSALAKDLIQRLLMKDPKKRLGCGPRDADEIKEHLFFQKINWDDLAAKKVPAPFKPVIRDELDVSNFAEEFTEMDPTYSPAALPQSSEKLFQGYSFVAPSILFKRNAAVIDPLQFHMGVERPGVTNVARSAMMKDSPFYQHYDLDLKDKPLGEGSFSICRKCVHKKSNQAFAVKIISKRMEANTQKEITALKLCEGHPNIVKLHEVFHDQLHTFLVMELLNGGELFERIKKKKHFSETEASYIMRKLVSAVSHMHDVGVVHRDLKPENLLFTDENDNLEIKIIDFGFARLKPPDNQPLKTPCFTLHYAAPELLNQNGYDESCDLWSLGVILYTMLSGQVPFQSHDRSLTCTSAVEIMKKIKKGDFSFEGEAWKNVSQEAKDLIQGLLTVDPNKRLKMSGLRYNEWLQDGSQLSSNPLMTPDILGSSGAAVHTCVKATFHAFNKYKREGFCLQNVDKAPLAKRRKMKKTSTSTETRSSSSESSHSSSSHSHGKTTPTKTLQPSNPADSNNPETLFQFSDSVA
# [6] = target: Casein kinase I isoform gamma-2 (Homo sapiens) (UniProt P78368); assay: Inhibition of CSNK1G2 at 1 uM
# Chain of Casein kinase I isoform gamma-2 (Homo sapiens) (P78368 whole entry, looked up, canonical isoform): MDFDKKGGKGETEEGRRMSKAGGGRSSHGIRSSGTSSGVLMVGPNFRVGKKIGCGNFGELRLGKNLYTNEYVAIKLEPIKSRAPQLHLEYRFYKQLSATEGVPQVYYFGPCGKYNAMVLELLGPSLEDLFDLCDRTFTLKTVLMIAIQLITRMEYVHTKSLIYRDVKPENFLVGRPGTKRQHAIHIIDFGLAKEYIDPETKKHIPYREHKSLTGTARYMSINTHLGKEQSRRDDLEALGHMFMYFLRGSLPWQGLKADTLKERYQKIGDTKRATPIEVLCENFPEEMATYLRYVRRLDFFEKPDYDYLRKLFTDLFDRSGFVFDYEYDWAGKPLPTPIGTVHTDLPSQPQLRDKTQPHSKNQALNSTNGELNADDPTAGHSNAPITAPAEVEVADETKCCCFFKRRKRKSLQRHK
# How it was run: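 Single-concentration screen using Ambit Bioscience KINOMEscan technology across a panel of 250–400 kinases. Per-kinase inhibition from this screen was summarized as S(90), the fraction of kinases inhibited by more than 90%.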
# [7] = test system: Phosphatidylinositol 4,5-bisphosphate 3-kinase catalytic subunit alpha isoform (Homo sapiens), P42336 [H1047L]; assay: Inhibition of PIK3CA H1047L mutant at 1 uM
# Chain of Phosphatidylinositol 4,5-bisphosphate 3-kinase catalytic subunit alpha isoform (Homo sapiens), P42336 [H1047L] (P42336 whole entry H1047L, canonical isoform): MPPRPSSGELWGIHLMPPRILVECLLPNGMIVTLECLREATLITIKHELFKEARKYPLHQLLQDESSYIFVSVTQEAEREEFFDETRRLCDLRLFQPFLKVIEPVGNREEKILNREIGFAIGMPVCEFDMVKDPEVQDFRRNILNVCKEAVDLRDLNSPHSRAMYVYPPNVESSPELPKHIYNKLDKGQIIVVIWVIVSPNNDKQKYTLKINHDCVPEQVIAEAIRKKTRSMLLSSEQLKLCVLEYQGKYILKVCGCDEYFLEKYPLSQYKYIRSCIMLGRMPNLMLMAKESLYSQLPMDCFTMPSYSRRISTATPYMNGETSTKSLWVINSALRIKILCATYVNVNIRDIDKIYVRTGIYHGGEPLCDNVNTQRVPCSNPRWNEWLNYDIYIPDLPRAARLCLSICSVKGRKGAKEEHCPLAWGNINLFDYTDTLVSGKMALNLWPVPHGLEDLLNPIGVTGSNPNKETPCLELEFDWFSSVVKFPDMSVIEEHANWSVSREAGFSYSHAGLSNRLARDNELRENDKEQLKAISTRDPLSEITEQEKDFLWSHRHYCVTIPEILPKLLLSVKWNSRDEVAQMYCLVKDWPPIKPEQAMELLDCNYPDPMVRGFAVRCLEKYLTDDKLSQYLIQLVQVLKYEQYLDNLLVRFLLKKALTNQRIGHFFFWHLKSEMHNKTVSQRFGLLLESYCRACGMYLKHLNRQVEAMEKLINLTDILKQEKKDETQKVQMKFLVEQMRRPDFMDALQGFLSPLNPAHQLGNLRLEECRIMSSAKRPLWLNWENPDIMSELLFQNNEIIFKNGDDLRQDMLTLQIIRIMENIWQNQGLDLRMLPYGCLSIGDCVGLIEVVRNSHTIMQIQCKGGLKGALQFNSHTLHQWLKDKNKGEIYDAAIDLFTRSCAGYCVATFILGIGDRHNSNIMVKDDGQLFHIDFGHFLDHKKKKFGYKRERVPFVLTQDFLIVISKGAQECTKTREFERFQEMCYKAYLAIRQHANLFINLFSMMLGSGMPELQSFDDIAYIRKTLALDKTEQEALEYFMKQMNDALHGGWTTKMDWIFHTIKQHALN
# [8] = target: Calcium/calmodulin-dependent protein kinase type II subunit gamma (Homo sapiens) (UniProt Q13555); assay: Inhibition of CAMK2G at 1 uM
# Chain of Calcium/calmodulin-dependent protein kinase type II subunit gamma (Homo sapiens) (Q13555 whole entry): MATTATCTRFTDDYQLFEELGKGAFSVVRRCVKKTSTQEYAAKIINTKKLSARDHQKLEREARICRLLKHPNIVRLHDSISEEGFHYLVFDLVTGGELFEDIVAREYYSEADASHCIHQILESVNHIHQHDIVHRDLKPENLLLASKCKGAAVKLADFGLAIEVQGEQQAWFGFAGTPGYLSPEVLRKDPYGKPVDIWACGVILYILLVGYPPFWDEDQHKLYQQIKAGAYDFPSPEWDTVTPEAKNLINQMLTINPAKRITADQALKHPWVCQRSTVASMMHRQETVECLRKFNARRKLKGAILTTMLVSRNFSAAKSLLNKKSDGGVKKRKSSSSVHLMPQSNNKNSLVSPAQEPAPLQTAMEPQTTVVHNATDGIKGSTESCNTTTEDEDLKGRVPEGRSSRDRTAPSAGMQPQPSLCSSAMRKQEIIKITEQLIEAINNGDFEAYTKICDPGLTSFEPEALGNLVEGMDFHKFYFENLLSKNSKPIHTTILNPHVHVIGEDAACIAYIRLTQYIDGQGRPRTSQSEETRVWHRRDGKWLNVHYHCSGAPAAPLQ
# How it was run: (§1)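 Ambit KINOMEscan screen at a single concentration across a 250–400 kinase panel, recorded as percent inhibition. Selectivity was expressed as S(90), the fraction of kinases inhibited >90%.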
# [9] = test system: Tyrosine-protein kinase ABL1 (Homo sapiens), P00519 [F317I]; assay: Inhibition of ABL1 F317I mutant at 1 uM
# Chain of Tyrosine-protein kinase ABL1 (Homo sapiens), P00519 [F317I] (P00519 whole entry F317I): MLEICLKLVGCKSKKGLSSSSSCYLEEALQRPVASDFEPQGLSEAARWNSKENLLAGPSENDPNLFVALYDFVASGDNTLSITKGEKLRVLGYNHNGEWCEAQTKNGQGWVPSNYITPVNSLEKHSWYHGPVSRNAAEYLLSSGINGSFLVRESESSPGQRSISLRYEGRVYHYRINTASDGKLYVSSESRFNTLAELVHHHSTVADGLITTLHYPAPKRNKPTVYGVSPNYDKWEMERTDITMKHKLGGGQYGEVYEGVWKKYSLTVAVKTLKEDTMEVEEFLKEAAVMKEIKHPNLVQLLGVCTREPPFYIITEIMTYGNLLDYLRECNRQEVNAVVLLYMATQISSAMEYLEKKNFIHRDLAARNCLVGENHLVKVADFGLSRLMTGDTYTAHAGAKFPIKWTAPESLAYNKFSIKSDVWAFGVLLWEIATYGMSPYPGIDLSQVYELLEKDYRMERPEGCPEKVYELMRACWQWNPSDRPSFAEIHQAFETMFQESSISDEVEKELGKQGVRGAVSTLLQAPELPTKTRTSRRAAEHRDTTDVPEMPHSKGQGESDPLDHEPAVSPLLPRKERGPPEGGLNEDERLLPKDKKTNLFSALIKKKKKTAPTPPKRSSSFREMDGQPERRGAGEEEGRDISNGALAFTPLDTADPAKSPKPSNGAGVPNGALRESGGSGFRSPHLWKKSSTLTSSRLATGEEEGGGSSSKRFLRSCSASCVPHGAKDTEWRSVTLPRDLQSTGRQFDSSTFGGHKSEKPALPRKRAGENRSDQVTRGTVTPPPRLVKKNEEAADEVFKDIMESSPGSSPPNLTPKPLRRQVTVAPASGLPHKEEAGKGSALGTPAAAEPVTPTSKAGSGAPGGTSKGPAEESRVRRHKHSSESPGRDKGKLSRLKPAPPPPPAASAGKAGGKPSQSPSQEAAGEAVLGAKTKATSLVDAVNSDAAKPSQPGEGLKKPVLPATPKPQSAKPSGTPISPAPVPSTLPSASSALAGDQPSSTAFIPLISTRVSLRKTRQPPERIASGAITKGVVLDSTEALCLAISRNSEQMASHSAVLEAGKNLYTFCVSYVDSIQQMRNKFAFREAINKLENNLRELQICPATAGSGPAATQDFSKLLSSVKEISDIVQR
# [10] = target: T3, Activin receptor type-1B (Homo sapiens) (UniProt P36896); assay: Inhibition of ACVR1B at 1 uM; how it was run: as §1
# T3 sequence (whole entry): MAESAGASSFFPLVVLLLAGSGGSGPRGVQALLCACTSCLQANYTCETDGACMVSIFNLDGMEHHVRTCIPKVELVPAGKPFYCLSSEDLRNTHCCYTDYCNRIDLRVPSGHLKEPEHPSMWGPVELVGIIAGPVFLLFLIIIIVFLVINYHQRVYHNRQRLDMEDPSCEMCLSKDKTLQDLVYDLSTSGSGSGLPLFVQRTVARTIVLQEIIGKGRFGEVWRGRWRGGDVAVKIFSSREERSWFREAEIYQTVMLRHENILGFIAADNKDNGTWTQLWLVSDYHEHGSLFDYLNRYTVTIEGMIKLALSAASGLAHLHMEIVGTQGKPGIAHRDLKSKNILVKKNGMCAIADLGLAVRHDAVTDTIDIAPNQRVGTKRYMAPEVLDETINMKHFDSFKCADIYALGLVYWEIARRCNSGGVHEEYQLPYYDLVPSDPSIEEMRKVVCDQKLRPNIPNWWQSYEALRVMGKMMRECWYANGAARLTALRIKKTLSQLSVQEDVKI
inhibition [1],inhibition [2],inhibition [3],inhibition [4],inhibition [5],inhibition [6],inhibition [7],inhibition [8],inhibition [9],inhibition [10],SMILES
< 50%,< 50%,< 50%,< 50%,< 50%,< 50%,< 50%,< 50%,< 50%,< 50%,CN1CCN(c2ccc(-c3cnc4c(c3)N(Cc3cc(Cl)ccc3Cl)CCN4)cn2)CC1
< 50%,< 50%,< 50%,< 50%,< 50%,< 50%,< 50%,< 50%,< 50%,< 50%,CN1CCN(c2ccc(-c3cnc4c(c3)N(Cc3cc(Cl)ccc3C(F)(F)F)CCN4)cn2)CC1
–,< 50%,< 50%,< 50%,< 50%,< 50%,–,< 50%,–,< 50%,COC1CCN(C(=O)c2ccc(-c3cnc4c(c3)N(Cc3cc(Cl)ccc3C(F)(F)F)CCN4)cc2)CC1
–,< 50%,< 50%,< 50%,< 50%,< 50%,–,< 50%,–,< 50%,O=C(c1ccc(-c2cnc3c(c2)N(Cc2cc(Cl)ccc2C(F)(F)F)CCN3)cc1)N1CCCCC1
< 50%,< 50%,< 50%,< 50%,< 50%,< 50%,< 50%,< 50%,< 50%,< 50%,FC(F)(F)c1ccc(Cl)cc1CN1CCNc2ncc(-c3ccnc(N4CCNCC4)c3)cc21
< 50%,< 50%,< 50%,< 50%,< 50%,< 50%,< 50%,< 50%,< 50%,< 50%,CC(=O)N1CCN(c2cc(-c3cnc4c(c3)N(Cc3cc(Cl)ccc3C(F)(F)F)CCN4)ccn2)CC1
–,< 50%,< 50%,< 50%,< 50%,< 50%,–,< 50%,< 50%,< 50%,O=C(O)c1ccc(-c2cnc3c(c2)N(Cc2cc(Cl)ccc2C(F)(F)F)CCN3)cc1
–,< 50%,< 50%,< 50%,< 50%,< 50%,–,< 50%,–,< 50%,O=C(c1ccc(-c2cnc3c(c2)N(Cc2cc(Cl)ccc2C(F)(F)F)CCN3)cc1)N1CCC(N2CCCC2)CC1
< 50%,< 50%,< 50%,< 50%,< 50%,< 50%,< 50%,< 50%,74%,< 50%,CN1CCN(c2ccc(-c3cnc4c(c3)N(Cc3c(F)ccc(F)c3Cl)CCN4)cn2)CC1
< 50%,< 50%,< 50%,< 50%,< 50%,< 50%,< 50%,< 50%,< 50%,< 50%,CN1CCN(c2ccc(-c3cnc4c(c3)N(Cc3cc(F)ccc3F)CCN4)cn2)CC1
